Data reported in ChEMBL document CHEMBL6153131, “Rational Design and Optimization of a Potent IDO1 Proteolysis Targeting Chimera (PROTAC)” (J Med Chem, 2025).
Activity calls are given as the source filed them. No cut-off for these calls is given here.

Assays:
[1] = biological target: T1, Protein cereblon/Indoleamine 2,3-dioxygenase 1 (Homo sapiens, UniProt P14902+Q96SW2); assay: (§1) PROTAC activity at CRBN/N-terminal HiBiT-tagged IDO1 (unknown origin) transfected in human U87 cells assessed as induction of IDO1 degradation pretreated with IFN-gamma for 24 hrs followed by compound addition and measured after 24 hrs by Nano-Glo HiBiT assay; assay type: cell-based
How it was run: (§2)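 U87 cells carrying HiBiT knocked in by CRISPR/Cas9 at the IDO1 N-terminus, treated for 24 h. Degradation read as loss of luminescence. DC50 fitted from the lowest concentration up to maximal degradation, excluding hook-effect points; triplicate mean ± SD.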
Target sequence in this assay (P14902 whole entry): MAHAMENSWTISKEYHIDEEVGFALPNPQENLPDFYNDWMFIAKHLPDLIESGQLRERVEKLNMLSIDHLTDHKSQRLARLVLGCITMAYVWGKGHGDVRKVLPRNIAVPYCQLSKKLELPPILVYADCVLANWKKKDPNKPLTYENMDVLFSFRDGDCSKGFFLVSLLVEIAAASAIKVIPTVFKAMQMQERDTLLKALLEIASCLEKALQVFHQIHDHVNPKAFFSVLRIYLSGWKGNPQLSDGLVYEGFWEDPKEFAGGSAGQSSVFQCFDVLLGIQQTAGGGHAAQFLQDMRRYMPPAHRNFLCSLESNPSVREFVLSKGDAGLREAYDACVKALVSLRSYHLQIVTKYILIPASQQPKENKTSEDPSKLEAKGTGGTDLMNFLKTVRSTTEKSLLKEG
Target sequence in this assay (Q96SW2 whole entry): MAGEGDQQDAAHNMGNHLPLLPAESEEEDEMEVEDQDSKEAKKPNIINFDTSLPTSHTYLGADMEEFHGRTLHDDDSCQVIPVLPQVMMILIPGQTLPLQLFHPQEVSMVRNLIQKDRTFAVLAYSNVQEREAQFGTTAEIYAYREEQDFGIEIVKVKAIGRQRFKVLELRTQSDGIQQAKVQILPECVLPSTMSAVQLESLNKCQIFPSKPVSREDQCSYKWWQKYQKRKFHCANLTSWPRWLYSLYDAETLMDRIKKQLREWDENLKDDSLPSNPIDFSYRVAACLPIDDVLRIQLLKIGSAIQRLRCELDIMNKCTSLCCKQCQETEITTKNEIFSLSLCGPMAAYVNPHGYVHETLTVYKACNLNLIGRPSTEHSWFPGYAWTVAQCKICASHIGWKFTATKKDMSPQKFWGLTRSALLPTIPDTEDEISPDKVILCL

Protein cereblon = Protein cereblon (Homo sapiens, UniProt Q96SW2); assay: Binding affinity to CRBN (unknown origin) assessed as dissociation constant by Biolayer Interferometry assay
[2] = biological target: T1, Protein cereblon/Indoleamine 2,3-dioxygenase 1; assay: as §1, with “degradation by measuring maximum efficacy” for “degradation”, “assay relative to control” for “assay”; assay type: cell-based; how it was run: as §2
Target sequence in this assay (P14902 whole entry, looked up): as the sequence (P14902 whole entry) above
Target sequence in this assay (Q96SW2 whole entry, looked up): as the sequence (Q96SW2 whole entry) above

[3] = biological target: T1, Protein cereblon/Indoleamine 2,3-dioxygenase 1; assay: PROTAC activity at CRBN/IDO1 in human MDA-MB-231 cells assessed as induction of IDO1 degradation at 100 nM pretreated with IFN-gamma for 24 hrs followed by compound addition and measured after 24 hrs by Western blotting analysis; assay type: cell-based
Target sequence in this assay (P14902 whole entry, looked up): as the sequence (P14902 whole entry) above
Target sequence in this assay (Q96SW2 whole entry, looked up): as the sequence (Q96SW2 whole entry) above

[4] = biological target: T1, Protein cereblon/Indoleamine 2,3-dioxygenase 1; assay: PROTAC activity at CRBN/IDO1 in human KNS-42 cells assessed as induction of IDO1 degradation at 100 nM pretreated with IFN-gamma for 24 hrs followed by compound addition and measured after 24 hrs by Western blotting analysis; assay type: cell-based
Target sequence in this assay (P14902 whole entry, looked up): as the sequence (P14902 whole entry) above
Target sequence in this assay (Q96SW2 whole entry, looked up): as the sequence (Q96SW2 whole entry) above

[5] = biological target: T1, Protein cereblon/Indoleamine 2,3-dioxygenase 1; assay: PROTAC activity at CRBN/IDO1 in human SK-OV-3 cells assessed as induction of IDO1 degradation at 100 nM pretreated with IFN-gamma for 24 hrs followed by compound addition and measured after 24 hrs by Western blotting analysis; assay type: cell-based
Target sequence in this assay (P14902 whole entry, looked up): as the sequence (P14902 whole entry) above
Target sequence in this assay (Q96SW2 whole entry, looked up): as the sequence (Q96SW2 whole entry) above

[6] = biological target: T1, Protein cereblon/Indoleamine 2,3-dioxygenase 1; assay: PROTAC activity at CRBN/IDO1 in human U87 cells assessed as induction of IDO1 degradation by measuring remaining activity at 25 nM pretreated with IFN-gamma for 24 hrs followed by compound addition and measured after 24 hrs by Western blotting analysis (reference value: 100%); assay type: cell-based
Target sequence in this assay (P14902 whole entry, looked up): as the sequence (P14902 whole entry) above
Target sequence in this assay (Q96SW2 whole entry, looked up): as the sequence (Q96SW2 whole entry) above

[7] = biological target: T1, Protein cereblon/Indoleamine 2,3-dioxygenase 1; assay: PROTAC activity at CRBN/IDO1 in human U87 cells overexpressing GFP-fused IDO1 assessed as induction of IDO1 degradation at 100 nM pretreated with IFN-gamma for 24 hrs followed by compound addition and measured after 24 hrs by Western blotting analysis; assay type: cell-based
Target sequence in this assay (P14902 whole entry, looked up): as the sequence (P14902 whole entry) above
Target sequence in this assay (Q96SW2 whole entry, looked up): as the sequence (Q96SW2 whole entry) above

[8] = biological target: T1, Protein cereblon/Indoleamine 2,3-dioxygenase 1; assay: PROTAC activity at CRBN/IDO1 in human U87 cells assessed as induction of IDO1 degradation by measuring remaining activity at 100 nM pretreated with IFN-gamma for 24 hrs followed by compound addition and measured after 24 hrs by Western blotting analysis (reference value: 100%); assay type: cell-based
[9] = biological target: T1, Protein cereblon/Indoleamine 2,3-dioxygenase 1; assay: PROTAC activity at CRBN/IDO1 in human PDX-6 cells assessed as induction of IDO1 degradation at 100 nM pretreated with IFN-gamma for 24 hrs followed by compound addition and measured after 24 hrs by Western blotting analysis; assay type: cell-based
[10] = biological target: T1, Protein cereblon/Indoleamine 2,3-dioxygenase 1; assay: PROTAC activity at CRBN/IDO1 in human SW1990 cells assessed as induction of IDO1 degradation at 100 nM pretreated with IFN-gamma for 24 hrs followed by compound addition and measured after 24 hrs by Western blotting analysis; assay type: cell-based
[11] = biological target: T1, Protein cereblon/Indoleamine 2,3-dioxygenase 1; assay: PROTAC activity at CRBN/IDO1 in human U87 cells assessed as induction of IDO1 degradation by measuring remaining activity at 50 nM pretreated with IFN-gamma for 24 hrs followed by compound addition and measured after 24 hrs by Western blotting analysis (reference value: 100%); assay type: cell-based
[12] = biological target: T1, Protein cereblon/Indoleamine 2,3-dioxygenase 1; assay: PROTAC activity at CRBN/IDO1 in human PDX-38 cells assessed as induction of IDO1 degradation at 100 nM pretreated with IFN-gamma for 24 hrs followed by compound addition and measured after 24 hrs by Western blotting analysis; assay type: cell-based
[13] = biological target: T1, Protein cereblon/Indoleamine 2,3-dioxygenase 1; assay: PROTAC activity at CRBN/IDO1 in human PC-3 cells assessed as induction of IDO1 degradation at 100 nM pretreated with IFN-gamma for 24 hrs followed by compound addition and measured after 24 hrs by Western blotting analysis; assay type: cell-based
U-87MG ATCC [14] = assay: Inhibition of kynurenine production in human U87 cells at 25 nM pretreated with IFN-gamma for 24 hrs followed by compound addition and measured after 24 hrs by Ehrlich's reagent based analysis; assay type: functional, cell-based
[15] = biological target: T1, Protein cereblon/Indoleamine 2,3-dioxygenase 1; assay: Binding affinity to CRBN/6His-tagged recombinant IDO1 (unknown origin) assessed as ternary complex formation by measuring half life by Biolayer Interferometry assay; assay type: protein assay
Kelly [16] = assay: Downregulation of ADO protein level in human Kelly cells at 1 uM incubated for 24 hrs by proteomics analysis; assay type: functional, cell-based
[17] = biological target: T1, Protein cereblon/Indoleamine 2,3-dioxygenase 1; assay: PROTAC activity at CRBN/IDO1 in human U87 cells assessed as induction of IDO1 degradation by measuring remaining activity at 0.001 uM pretreated with IFN-gamma for 24 hrs followed by compound addition and measured after 24 hrs by Western blotting analysis (reference value: 100%); assay type: cell-based
How it was run: (§3)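 U87 cells given an extended dose range of PROTAC for 24 h, then Western blot for IDO1. IFNγ-induced IDO1 levels normalised to untreated samples. n = 3 independent experiments; mean ± SEM.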

U-87MG ATCC [18] = assay: Inhibition of kynurenine production in human U87 cells […] and measured after 24 hrs by Ehrlich's reagent based analysis; assay type: functional, cell-based; settings: dose 0.001-10 µM
How it was run: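 U87 cells plated, then 24 h later given compound with 50 ng/mL IFN-γ for a total of 24 h. Supernatant kynurenine measured with Ehrlich's reagent; cells without IFN-γ as control; mean ± SEM, Tukey's test.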

[19] = biological target: T1, Protein cereblon/Indoleamine 2,3-dioxygenase 1; assay: PROTAC activity at CRBN/IDO1 in human U87 cells assessed as induction of IDO1 degradation by measuring remaining activity at 10 uM pretreated with IFN-gamma for 24 hrs followed by compound addition and measured after 24 hrs by Western blotting analysis (reference value: 100%); assay type: cell-based; how it was run: as §3
Kelly [20] = assay: Downregulation of SALL4 protein level in human Kelly cells at 1 uM incubated for 24 hrs by proteomics analysis; assay type: functional, cell-based
[21] = biological target: Indoleamine 2,3-dioxygenase 1 (Homo sapiens) (UniProt P14902); assay: Binding affinity to 6His-tagged recombinant IDO1 (unknown origin) assessed as binary complex formation by measuring half life by Biolayer Interferometry assay
[22] = biological target: T1, Protein cereblon/Indoleamine 2,3-dioxygenase 1; assay: PROTAC activity at CRBN/IDO1 in human U87 cells assessed as induction of IDO1 degradation by measuring remaining activity at 0.3 uM pretreated with IFN-gamma for 24 hrs followed by compound addition and measured after 24 hrs by Western blotting analysis (reference value: 100%); assay type: cell-based; how it was run: as §3
[23] = biological target: T1, Protein cereblon/Indoleamine 2,3-dioxygenase 1; assay: PROTAC activity at CRBN/IDO1 in human U87 cells assessed as induction of IDO1 degradation by measuring maximum efficacy at 300 nM pretreated with IFN-gamma for 24 hrs followed by compound addition and measured after 24 hrs by Western blotting analysis relative to control; assay type: cell-based
How it was run: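 IDO1 in U87 cells induced with 50 ng/mL human IFN-γ, then compound given across an extended dose range for 24 h. IDO1 and GAPDH read by Western blot; IDO1 levels normalized to untreated; DC50 from n = 3 independent experiments.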

[24] = biological target: T1, Protein cereblon/Indoleamine 2,3-dioxygenase 1; assay: PROTAC activity at CRBN/IDO1 in human U87 cells assessed as induction of IDO1 degradation by measuring remaining activity at 0.01 uM pretreated with IFN-gamma for 24 hrs followed by compound addition and measured after 24 hrs by Western blotting analysis (reference value: 100%); assay type: cell-based; how it was run: as §3
Kelly [25] = assay: Downregulation of CDK8 protein level in human Kelly cells at 1 uM incubated for 24 hrs by proteomics analysis; assay type: functional, cell-based
[26] = biological target: T1, Protein cereblon/Indoleamine 2,3-dioxygenase 1; assay: PROTAC activity at CRBN/IDO1 in human U87 cells assessed as induction of IDO1 degradation by measuring remaining activity at 0.03 uM pretreated with IFN-gamma for 24 hrs followed by compound addition and measured after 24 hrs by Western blotting analysis (reference value: 100%); assay type: cell-based; how it was run: as §3
Kelly [27] = assay: Downregulation of EPHX2 protein level in human Kelly cells at 1 uM incubated for 24 hrs by proteomics analysis; assay type: functional, cell-based
[28] = biological target: T1, Protein cereblon/Indoleamine 2,3-dioxygenase 1; assay: PROTAC activity at CRBN/IDO1 in human U87 cells assessed as induction of IDO1 degradation by measuring remaining activity at 1 uM pretreated with IFN-gamma for 24 hrs followed by compound addition and measured after 24 hrs by Western blotting analysis (reference value: 100%); assay type: cell-based; how it was run: as §3
[29] = biological target: T1, Protein cereblon/Indoleamine 2,3-dioxygenase 1; assay: PROTAC activity at CRBN/IDO1 in human U87 cells assessed as induction of IDO1 degradation by measuring remaining activity at 3 uM pretreated with IFN-gamma for 24 hrs followed by compound addition and measured after 24 hrs by Western blotting analysis (reference value: 100%); assay type: cell-based; how it was run: as §3
[30] = biological target: T1, Protein cereblon/Indoleamine 2,3-dioxygenase 1; assay: PROTAC activity at CRBN/IDO1 in human U87 cells assessed as induction of IDO1 degradation by measuring remaining activity at 0.003 uM incubated for 24 hrs by Western blotting analysis (reference value: 100%); assay type: cell-based
[31] = biological target: T1, Protein cereblon/Indoleamine 2,3-dioxygenase 1; assay: PROTAC activity at CRBN/IDO1 in human U87 cells assessed as induction of IDO1 degradation by measuring remaining activity at 0.1 uM pretreated with IFN-gamma for 24 hrs followed by compound addition and measured after 24 hrs by Western blotting analysis (reference value: 100%); assay type: cell-based; how it was run: as §3

Indoleamine 2,3-dioxygenase 1 (Homo sapiens), sequence (P14902 whole entry, looked up): as the sequence (P14902 whole entry) above
Protein cereblon, sequence (Q96SW2 whole entry): as the sequence (Q96SW2 whole entry) above

In the case of `C[C@@H](C(=O)Nc1ccc(OC2CCN(C(=O)CCOCCOCCNc3cccc4c3C(=O)N(C3CCC(=O)NC3=O)C4=O)CC2)cc1)[C@H]1CC[C@@H](c2ccnc3ccc(F)cc32)CC1` (stereo partly specified), the DC50 [1] is reported as 430 nM, the Kd (Protein cereblon) is reported as 290 nM and the Emax [2] is reported as 79%.

With `C[C@@H](C(=O)Nc1cccc(OC2CCN(C(=O)CN3CCC(N4CCN(c5ccc6c(c5)C(=O)N(C5CCC(=O)N(C)C5=O)C6=O)CC4)CC3)CC2)c1)[C@H]1CC[C@@H](c2ccnc3ccc(F)cc32)CC1` (stereo partly specified) the DC50 [1] was > 10000 nM, the Activity [3] was “inactive” and the Activity [4] was “inactive”. For the same molecule, the Activity [5] was “inactive”, the Activity [6] was 99% and the Activity [7] was “inactive”. The Emax [2] was < 10%, the Activity [8] was 162% and the Activity [9] was “inactive”. For the same molecule, the Activity [10] was “inactive”, the Activity [11] was 125% and the Activity [12] was “inactive”. The Activity [13] was “inactive”.

In the case of `C[C@@H](C(=O)Nc1ccc(Cl)cc1)[C@H]1CC[C@@H](c2ccnc3ccc(F)cc32)CC1`, the inhibition (U-87MG ATCC [14]) is reported as “Active”.

With `C[C@@H](C(=O)Nc1cccc(OC2CCN(C(=O)CN3CCC(CN4CCN(c5ccc6c(c5)C(=O)N(C5CCC(=O)NC5=O)C6=O)CC4)CC3)CC2)c1)[C@H]1CC[C@@H](c2ccnc3ccc(F)cc32)CC1` (stereo partly specified) the DC50 [1] was 20 nM, the T1/2 [15] was 4.27 min and the Activity (Kelly [16]) was “Active”. For the same molecule, the Activity [17] was 93%, the inhibition (U-87MG ATCC [18]) was “Dose-dependent-effect” and the Activity [19] was 93%. For the same molecule, the Emax [2] was 67%, the Activity (Kelly [20]) was “Active” and the T1/2 [21] was 53 s. The Activity [22] was 32%, the Emax [23] was 68% and the Activity [24] was 84%. The Activity (Kelly [25]) was “Active”, the Activity [26] was 71% and the Activity (Kelly [27]) was “Active”. It also gave an Activity [28] of 37%, an Activity [29] of 57% and an Activity [30] of 88%. For the same molecule, the Activity [31] was 47%.
